Data on one compound can be found in PMC3993932 (Molecular Pharmaceutics, 2014).

A short description of data set [1]: In vitro release study by dialysis method. In kind it is physicochemical. The method, boiled down:
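Micelles, free parent drug, or free prodrug were placed in a 20 kDa MWCO dialysis cassette against 500 mL PBS (20 mM, pH 7.4) at 37 °C. The sink was refreshed at each sampling. Free prodrug was taken from a 6 mM Tween 80/ethanol (1:4) stock and diluted in HEPES saline to a final 100 μM. Cassette contents were sampled over time and quantified by HPLC. Ct/C0 = e^–kt was fitted by nonlinear regression, and t1/2 = 0.693/k.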

The subject of another data set is BxPC-3 xenografts. Description: Antitumor efficacy study in mice bearing BxPC-3 xenografts. As to conditions: iv 10 mg/kg gemcitabine equivalent on days 0, 3, 7, 10. It counts as in vivo. The method, boiled down:
(§1)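 Female athymic nude mice (nu/nu, 5–6 weeks) received subcutaneous BxPC-3 cells (2 × 10^6 in matrigel/RPMI) in each flank. At 50–100 mm3, mice were randomized to untreated, free parent drug in PBS, or micellar prodrug groups (4 per group). Dosing was iv 10 mg/kg parent-drug equivalent on days 0, 3, 7 and 10. Tumor volume was measured by caliper as 1/2 × length × width², and body weight was tracked. Groups were compared by t-test.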

The nature of data set [2]: Body weight of treated mice in the efficacy study. It counts as in vivo. As to conditions: iv 10 mg/kg gemcitabine equivalent twice weekly for 2 weeks. The method, boiled down:
as §1

Data set [3] concerns cytidine deaminase and cathepsin B. In kind it is in vitro ADME, human. The following applies: by 1 h; cathepsin B 5 U/mL, cytidine deaminase 15 μg/mL, pH 6.5, 37 °C.
Data set [4] can be described thus: Pharmacokinetic study in mice bearing BxPC-3 xenografts. In kind it is in vivo. The method, boiled down:
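Female nude mice carried BxPC-3 subcutaneous xenografts of 100–300 mm3 (3 per group). Mice received iv 25 mg/kg parent-drug equivalent as free drug in PBS, free prodrug in Tween 80/ethanol:PBS (1:4), or micelles. Retro-orbital blood was taken at 3–90 min. Samples were quenched with acetic acid, precipitated with acetonitrile, and analyzed by HPLC with internal standards for prodrug, parent and deaminated metabolite. t1/2, CLT and Vd,ss came from noncompartmental analysis.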

Data set [5] relates to human pancreatic cancer BxPC-3 cells. As to the kind of experiment: Cell proliferation assay. In kind it is cell-based. As to conditions: BXPC-3, 72 h. The method, boiled down:
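BxPC-3 cells were grown in RPMI with 10% FBS and penicillin/streptomycin at 37 °C under 5% CO2, then seeded in 96-well plates. Stocks were 1 mM (parent drug in PBS, prodrug in DMSO). Cells were exposed to 10–150 nM free or micellar test compound for 72 h. They were then fixed with 1% glutaraldehyde, stained with 0.1% crystal violet and dissolved in 10% acetic acid, with absorbance read at 595 nm. Viability was expressed as % of untreated wells.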

Data set [6] has as its system tumor cells with wild-type hENT1 and deoxycytidine kinase. As to conditions: cell culture, tumor cells with wild-type hENT1 and deoxycytidine kinase ref 36; cited from earlier work.
Setting [7] is: female, athymic nude (nu/nu), mouse, plasma, iv, 25 mg/kg.

For `Nc1ccn([C@@H]2O[C@H](CO)[C@@H](O)C2(F)F)c(=O)n1` [gemcitabine, 2′,2′-difluorocytidine], the “release half-life (t1/2,release)” value in data set [1] (dialysis) is “about 15 min”. In addition, the “t1/2,release” value in data set [1] (dialysis 20 kDa MWCO, PBS pH 7.4, 37 °C, 0.693/k) came out at 14.4 min. Also, the release rate constant in data set [1] (dialysis 20 kDa MWCO, PBS pH 7.4, 37 °C, free GemC18 in Tween 80/ethanol) turned out to be 2.920 h^–1. Further, in the data set with BxPC-3 xenografts, the “effect on tumor growth” value is reported as “unable to arrest the tumor growth”. Moreover, the “body weight / overt toxicity” value in data set [2] is “no overt toxicity”. In addition, in data set [3], the “conversion to dFdU” value was 80%. In data set [4] (setting [7]), the AUC is 18.8 µM·h and the Vd is 1.06 ± 0.132 L/kg. This compound also yielded a CLT of gemcitabine in data set [4] (plasma gemcitabine, iv 25 mg/kg, mice) of 5.04 ± 0.24 L/h/kg. The EC50 in data set [5] came to 0.025 µM. In data set [6], the EC50 result is reported as “low nanomolar range”.
